Hits are enriched below; roughly 11% of the tested compounds scored in any of these assays.
M1 antag: antagonists of rat M1 muscarinic receptor. CHO-M1 cells, Fluo-4 calcium, ACh EC80 antagonist mode; hits give low values. B-score at 10 µM. 64,000 compounds, 3.4% hits. AID 628;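 active means calcium fluorescence response, raw or row-and-column corrected B-score, differing from the plate sample mean either way at a set confidence level, mostly lower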
RORA act: activators of human nuclear receptor RORA; P35398; CHO-K1 Gal4-RORA LBD luciferase reporter, luminescence; percent increase over mock-subtracted basal signal; activation, % at 10 µM; 65,000 compounds, 1.5% hits; AID 560;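 active means activation above the mean of all tested compounds plus 3 SD, cut at about 49% in these data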
D1 allo mod: allosterically modulates the human D1 dopamine receptor; HEK293 D1, CRE-luciferase, dopamine EC30 potentiation; actives deviate in either direction; B-score at 10 µM; 58,000 compounds, 5.9% hits;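 active means luminescence count or its row- and column-corrected plate score outside the 99.7% band of the plate's sample wells, on either side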
Target sequence (P21728 whole entry, looked up): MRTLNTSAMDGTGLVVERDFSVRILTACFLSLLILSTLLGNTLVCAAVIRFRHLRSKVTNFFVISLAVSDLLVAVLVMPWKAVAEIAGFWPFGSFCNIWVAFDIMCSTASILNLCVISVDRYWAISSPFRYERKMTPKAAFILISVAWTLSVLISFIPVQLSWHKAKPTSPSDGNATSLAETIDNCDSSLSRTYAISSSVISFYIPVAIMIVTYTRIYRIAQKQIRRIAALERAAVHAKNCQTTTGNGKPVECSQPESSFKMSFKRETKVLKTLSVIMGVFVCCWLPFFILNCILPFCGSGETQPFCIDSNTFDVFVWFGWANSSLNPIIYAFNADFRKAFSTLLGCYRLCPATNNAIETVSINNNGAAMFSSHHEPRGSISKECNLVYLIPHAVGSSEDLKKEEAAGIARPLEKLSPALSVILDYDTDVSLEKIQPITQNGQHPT
SF1 activator: activators of human nuclear receptor SF-1. Q13285. CHO-K1 Gal4-SF-1 LBD luciferase reporter; % increase over DMSO SF-1-specific signal. activation, % at 10 µM. 65,000 compounds, 1.9% hits;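 active means activation above the mean activation of all tested compounds plus 3 SD, cut at about 50% in these data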
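Assay system – CHO-K1 cells with Gal4–hSF-1 LBD chimera plus Gal4-driven luciferase · Quantity – 4,000 cells per well · Times – compound added 1 h post-seeding, 20 h exposure at 37 °C, 5% CO2 · Measured by – luciferase light emission · Benchmarks – DMSO and mock-transfected background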
Htt clearance: mutant huntingtin protein clearance | HeLa Exon1htt(103Q)mCFP, aggregate imaging; zero = plate's median compound well | AID 853 | 47,000 compounds, 0.42% hits | inhibition, % at 1.5 µM;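 active means inhibition of aggregate fluorescence above about 70%, also judged a hit by eye on the cell image, limit read from the data, passing the limit was not always enough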;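 further: cells exposed to compound for three days before fixation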
M1 ag: activates the M1 muscarinic receptor | CHO-M1 cells, Fluo-4 calcium fluorescence, agonist mode; hits give high values | B-score at 10 µM | 64,000 compounds, 3% hits;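 active means fluorescence rise, raw or as B-score row- and column-corrected plate score, outside the 99.7% band of its plate's samples, either direction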
M1 antag conf: confirmation of rat M1 muscarinic receptor antagonists; shares compounds with M1 antag; 1,700 compounds, 43% hits; CHO-M1 cells, Fluo-4 calcium, ACh EC80 antagonism; hits give low values; calcium response (max-min fluorescence) at 10 µM;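 active means calcium response below the same-plate mean of wells given acetylcholine alone at its 80%-effect dose, minus 3 SD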
mGluR4 antag: acts on human mGluR4 in M1 antagonist selectivity test. 1,700 compounds, 0.9% hits. shares compounds with M1 antag. CHO-mGluR4 calcium flux, Fluo-4 fluorescence, glutamate EC80; hits give low values. AID 678. fluorescence response (max-min) at 10 µM;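 active means fluorescence response below the plate's average for near-maximal glutamate wells, less 3 SD of those wells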;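 further: raw unnormalized fluorescence span taken in the window right after glutamate addition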
Numbers stand for hits; n = inactive; x = not tested or not shown.

SMILES	M1 antag	RORA act	D1 allo mod	SF1 activator	Htt clearance	M1 ag	M1 antag conf	mGluR4 antag
CCc1ccccc1NC(=O)CN(c1cccc(OC)c1)S(C)(=O)=O	n	n	n	n	n	n	x	x
Cc1ccc2c(c1)N(C(C)C(=O)NCCc1ccccc1)C(=O)CO2 (configuration not stated)	n	n	n	n	x	n	x	x
Cc1ccc2nc(NC3=NCN(CCN4CCOCC4)CN3)nc(C)c2c1	-2.61	n	n	n	x	n	317	n
COc1cc(OC)c(-c2nc3cnccc3n2C)cc1OC	n	n	n	n	n	n	x	x
COc1ccccc1N1CCN(C(=O)C2c3ccccc3Oc3ccccc32)CC1	-1.33	n	n	n	x	n	n	n
CCCCP(=O)(CCCC)c1ccccc1C(=O)O	-3.73	n	n	n	x	n	n	n
Cc1ccc(S(=O)(=O)NCCCC(=O)C=[N+]=[N-])cc1	-3.26	n	n	n	n	n	n	n
CCN(CC)CCOC(=O)c1c(C)oc2ccc(OC)cc12	-14.3	n	x	n	n	n	98.4	n
O=C(C1CCN(S(=O)(=O)c2ccc3ccccc3c2)CC1)N1CCN(c2ncccn2)CC1	n	n	n	n	x	n	x	x
CC(C)C1CC(O)(C2(O)CCCCC2)ON1 (configuration not stated)	n	n	n	n	x	n	x	x
O=C(CCn1nc(-c2ccc(Cl)cc2)ccc1=O)N1CCN(c2ccccn2)CC1	-3	n	n	n	x	n	n	n
O=C(CCN1CCN(c2ccccc2F)CC1)Nc1ccc2c(c1)OCO2	n	n	n	n	x	n	x	x
O=C(c1ccccc1)c1nc[nH]c1C(=O)Nc1ccccc1	n	n	x	n	x	n	x	x
COCCn1c(=O)c2c3c(sc2n(CC(N)=O)c1=O)CCCC3	n	n	n	n	n	n	x	x
CCOC(=O)c1ccc2ncc(C(=O)OCC)c(NCCCN3CCOCC3)c2c1	-4.62	n	n	n	n	n	405	n
Cn1c(SCc2nc3ccccc3s2)nnc1-c1cccs1	n	n	n	n	x	n	x	x
CC1(C)CC(=O)C2=C(C1)N(Cc1ccco1)C(=O)C2(O)C(F)(F)F (configuration not stated)	n	n	n	n	n	n	x	x
COc1ccccc1CNC(=O)CS(=O)Cc1nc(-c2ccccc2C)oc1C (configuration not stated)	-2.68	n	n	n	x	n	n	n
O=C(NCCCN1CCC(Cc2ccccc2)CC1)C1CC(=O)N(C2CCCC2)C1 (configuration not stated)	-3.32	n	n	n	x	n	508	n
C=CCSc1nnc(C)n1-c1ccc(Cl)cc1	n	n	n	n	x	n	x	x
Cn1c(=O)c2c(nc(NCc3ccc4c(c3)OCO4)n2Cc2ccccc2)n(C)c1=O	n	n	x	n	n	n	x	x
CC(=O)CC1OC(=O)C(Br)=C1NCc1ccccc1 (configuration not stated)	-2.33	n	n	n	n	n	n	n
COc1ccc(Cl)cc1C(=O)NCC(c1ccco1)N1CCCC1 (configuration not stated)	-4.64	n	n	n	n	n	390	n
Cn1c(=O)oc2cc(S(=O)(=O)NCc3ccco3)ccc21	-3.37	n	n	n	n	n	n	n
CC1(C)Nc2ccccc2N(CC(=O)N2CCCCC2)C1=O	-1.26	n	n	n	n	n	n	n
SMILES	M1 antag	RORA act	D1 allo mod	SF1 activator	Htt clearance	M1 ag	M1 antag conf	mGluR4 antag
CCC(C)N(C)Cc1cccc(C2(O)CCN(S(=O)(=O)c3ccc(F)cc3)CC2)c1 (configuration not stated)	-2.11	n	x	n	n	n	468	n
Cn1c(SCc2nnc3n2CCCCC3)nc2ccccc21	n	n	n	n	n	n	x	x
CC1=CC(C)(C)N(C(=O)CSc2ncn[nH]2)c2ccc(C)cc21	x	x	x	x	n	x	x	x
Cn1nc(-c2ccc(C(=O)Nc3cccnc3)cc2)c2ccccc2c1=O	n	n	n	n	n	n	x	x
CC(CCN(C)C)OC(=O)c1ccc(C(C)c2ccccc2)o1 (configuration not stated)	-4.38	n	-3.22	n	x	n	349	n
CCOC(=O)Nc1ccc2c(c1)N(C(=O)CCN1CCOCC1)c1ccccc1S2=O (configuration not stated)	-10.5	n	n	n	n	n	55.1	n
CN1CCCCc2c1nc1c(c2N)CCCC1	-2.47	n	n	n	x	n	n	n
CSC1=Nc2sc3c(c2C2=NCCN12)CC(C)(C)OC3	-4.59	n	x	n	x	n	n	n
COc1ccc(C(=O)CSc2nnc(Cn3cnc4ccccc43)o2)cc1	-2.19	n	n	n	x	n	532	n
COc1ccc(-c2cn3c(C)c(C(=O)Nc4cccc(NC(C)=O)c4)sc3n2)cc1	n	n	n	n	x	n	x	x
COc1ccc(CCNC(=O)CSc2nnnn2-c2ccccc2OC)cc1OC	n	n	n	n	n	n	x	x
CCCS(=O)(=O)N1CCCC(C(=O)NCCN2CCC(Cc3ccccc3)CC2)C1 (configuration not stated)	-2.37	n	n	n	n	n	n	n
CC(C)(C)C(=O)/C=C(\N)c1ccncc1	n	n	n	n	n	n	x	x
COc1ccc(CNC(=O)CS(=O)Cc2nc(-c3ccccc3C)oc2C)cc1 (configuration not stated)	n	n	n	n	x	n	x	x
CCc1nnc(NCC(=O)N2CCc3ccccc32)s1	-4.83	n	x	n	x	n	n	n
Cc1oc(-c2ccc(Cl)cc2)[n+]([O-])c1C	-1.63	n	n	n	n	n	n	n
CCOC(=O)N1CCN(C(=O)c2ccc3c(=O)n(CCOC)c(=O)[nH]c3c2)CC1	-2.06	n	n	n	x	n	n	n
COc1ccc(N2CCN(CCNC(=O)c3c(C)cc(=O)oc3C)CC2)cc1	-4.62	n	n	n	n	n	354	n
O=C(CSc1ncn(-c2ccccc2)n1)Nc1ccc(Br)cn1	n	n	n	n	n	n	x	x
COCCNS(=O)(=O)c1ccc(SC)cc1	-3.19	n	n	n	n	n	n	n
CCOC(=O)CCSCC(=O)Nc1nnc(C)s1	-2.4	n	n	n	x	n	n	n
COc1ccccc1N1CCN(C(=O)C2CC=CCC2C(=O)O)CC1 (configuration not stated)	n	n	n	n	n	n	x	x
O=C1CCCCCN1CP(=O)(O)CN1CCOCC1	n	n	n	n	x	n	x	x
Cc1ccc(NC(=O)c2c(-c3c(F)cccc3Cl)noc2C)cc1F	-13.5	n	n	n	x	n	n	n
CCCCN(CC)CCCNC(=O)c1cc2cc3ccc(OC)cc3nc2o1	-4.75	n	n	n	n	n	n	n
CN(C)S(=O)(=O)N(Cc1ccc(Br)cc1)c1ccccc1	-2.24	n	n	n	n	n	n	n
